In the library only some 0.96% were active in any assay of this set; here they are far more common.
RPL19A TOR yeast: RPL19A-GFP expression modulators in yeast, primary screen, cell-based, S. cerevisiae, multiplex flow cytometry, MLPCN; 0.3% of 330,000 active; percent response vs DMSO, % at 10 µM; S. cerevisiae RPL19A-GFP strain, 3 h; stronger effect = lower value;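 active = percent response vs DMSO below 50%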;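 also: median channel GFP fluorescence of the barcoded RPL19A-GFP strain; lower means less RPL19A-GFP as with rapamycin TOR inhibition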
LAP4-GFP MLPCN: modulators of LAP4-GFP expression in yeast, primary screen, S. cerevisiae, multiplex flow cytometry, MLPCN library. GFP response vs DMSO, % at 10 µM. AID 2023, 2009. 3 h; median GFP as percent of DMSO wells. 0.34% of 320,000 active;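 active = GFP response vs DMSO above a set limit, about the screen mean plus 3 SD, cut at about 150% in these data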
T cell HTS: modulators of CD8 T cell-vesicle binding, primary screen, mouse 2C CD8+ T cells, flow cytometry | 2C CD8+ T cell-vesicle binding; stronger effect = lower value | response (vesicle binding), % at 7 µM | 0.068% of 330,000 active;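 active = response, share of CD8 T cells binding vesicles, and their 90th percentile fluorescence all below set limits, cut at about 80% in these data, passing the limit was not always enough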;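 also: values below 100% mean blocked vesicle binding to the CD8+ T cells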
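Incubation: binding step 1.5 h, 37 °C, antibody labelling 20 min, ice; system: murine 2C transgenic CD8+ T lymphocytes; technique: cytometric PE anti-B7-1 and Alexa647 anti-CD8 signals after 1% paraformaldehyde fixation; also added: QL9-charged Drosophila Ld/ICAM-1/B7-1 vesicles; control set: naked versus QL9-loaded vesicles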
MEP2-GFP yeast: modulators of MEP2-GFP levels in yeast, primary screen, S. cerevisiae, multiplex flow cytometry, MLPCN library; S. cerevisiae MEP2-GFP strain, 3 h; 100% = DMSO control level; GFP response vs DMSO, % at 10 µM; AID 2016, 2009; 0.51% of 330,000 active;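 active = GFP response versus DMSO above a set limit, roughly screen mean plus 3 SD, cut at about 180% in these data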;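 also: median GFP fluorescence of the barcode-gated MEP2-GFP cells per well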
AGP1-GFP MLPCN: modulators of AGP1-GFP expression in yeast TOR pathway, primary screen, cell-based, multiplex flow cytometry, S. cerevisiae, MLPCN library | AID 2066, 2009 | GFP response vs DMSO, % at 10 µM | 3 h; GFP as percent of DMSO wells | 0.02% of 320,000 active;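 active = GFP response relative to DMSO above a set limit, near screen average plus 3 SD, cut at about 150% in these data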;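 also: median GFP channel fluorescence of the gated AGP1 strain per well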
CIT2-GFP yeast: modulators of CIT2-GFP expression in yeast, primary screen, S. cerevisiae, GFP fusion, multiplex flow cytometry, MLPCN library. S. cerevisiae CIT2-GFP strain, 3 h; 100 means same as DMSO wells. GFP response vs DMSO, % at 10 µM. 0.065% of 320,000 active. AID 2029, 2009;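 active = GFP response relative to DMSO above a set limit, near the screen mean plus 3 SD, cut at about 150% in these data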;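 also: ratio of well median GFP fluorescence to mean of DMSO wells on the plate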
LAP4 cherry2: LAP4-GFP expression modulators in yeast, confirmation, cell-based, second cherry pick, flow cytometry | GFP response vs DMSO, % at 10 µM | shares compounds with LAP4-GFP MLPCN | AID 2621, 2010 | S. cerevisiae LAP4-GFP strain, 3 h | 20% of 590 active;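 active = GFP signal as percent of the solvent control above about 150%, meaning raised reporter expression, limit read from the data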
MEP2 cherry2: modulators of MEP2-GFP levels in yeast, confirmation, S. cerevisiae, flow cytometry GFP, second cherry picks; S. cerevisiae MEP2-GFP strain, 3 h; AID 2622, 2010; shares compounds with LAP4-GFP MLPCN; GFP response vs DMSO, % at 10 µM; 10% of 590 active;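 active = GFP signal above 150% of the solvent control wells, that is a rise of more than half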;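 also: median channel GFP fluorescence of all gated yeast cells per well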
RPL19A GFP CP2: RPL19A-GFP modulators in TOR pathway yeast, confirmation, cell-based, S. cerevisiae, flow cytometry, second cherry pick. shares compounds with LAP4-GFP MLPCN. S. cerevisiae RPL19A-GFP strain, 3 h; stronger effect = lower value; 100% means same as DMSO wells. GFP response vs DMSO, % at 10 µM. 3% of 590 active. AID 2623, 2010;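 active = under 65% GFP response relative to DMSO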;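 also: median GFP channel fluorescence per well over the all cells gate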
CIT2-GFP pick2: modulators of CIT2-GFP expression in yeast, confirmation, flow cytometry, second cherry pick, single plex | shares compounds with LAP4-GFP MLPCN | S. cerevisiae CIT2-GFP strain, 3 h; DMSO control wells read 100% | GFP response vs DMSO, % at 10 µM | 8% of 590 active | AID 2624, 2010;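 active = GFP response vs DMSO above about 150%, limit read from the data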;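 also: median green fluorescence per well over all gated yeast cells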
AGP1 GFP CP2: AGP1-GFP expression modulators, hit retest, confirmation, cell-based, flow cytometry, S. cerevisiae, cherry pick set 2. shares compounds with LAP4-GFP MLPCN. S. cerevisiae AGP1-GFP strain, 3 h. percent response vs DMSO, % at 10 µM. 590 tested, under 10 active. AID 2643, 2010;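 active = over 150 percent of DMSO response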;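 also: median GFP channel fluorescence over all cells without mother daughter split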
Yeast autofluor: compound autofluorescence in yeast s288c, dose response, artefact control for yeast TOR pathway GFP screen, s288c strain; S. cerevisiae s288c, 520 nm autofluorescence, flow cytometry, 3 h; stronger effect = higher value; zero means same as solvent-only cells; shares compounds with LAP4-GFP MLPCN; fluorescence change (kMESF span) at 33 µM; 610 tested, under 10 active;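 active = fluorescence span over the dose series, or activity score, above about 33, limit read from the data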
Large screens that a line does not name were inactive (follow-up assays come after a bar, where shown).

C#CCOCCOCCOCCNc1nc(N2CCN(C(=O)[C@H]([C@@H](C)CC)n3cc([C@@H](N)Cc4ccc(O)cc4)nn3)CC2)nc(N2CCN(C(=O)[C@H](CCCCN)n3cc([C@@H](N)CC(C)C)nn3)CC2)n1	LAP4-GFP MLPCN 301, MEP2-GFP yeast 839, AGP1-GFP MLPCN 153 | LAP4 cherry2 inactive | MEP2 cherry2 inactive | RPL19A GFP CP2 inactive | CIT2-GFP pick2 inactive | AGP1 GFP CP2 inactive
O=C(C#Cc1cccc([N+](=O)[O-])c1)c1ccccc1	LAP4-GFP MLPCN 171 | Yeast autofluor inactive
O=C(COc1ccccc1)N1CCN(c2ncnc3c2cnn3-c2ccccc2)CC1	MEP2-GFP yeast 189.9 | Yeast autofluor inactive
CC(=O)Nc1ccc(-n2nnnc2SCC(=O)NC2CCCC2)cc1	none
COc1ccc(CCNC2=C(Cl)C(=O)N(CCc3ccc(OC)c(OC)c3)C2=O)cc1OC	none | Yeast autofluor inactive
O=C(CC(=O)c1ccccc1)Nc1ccccc1C(F)(F)F	none | LAP4 cherry2 inactive | MEP2 cherry2 inactive | RPL19A GFP CP2 inactive | CIT2-GFP pick2 inactive | AGP1 GFP CP2 inactive
Cc1ccc(S(=O)(=O)Nc2ccccc2-c2nc3ccccc3[nH]c2=O)cc1	none
O=C(CNC(=O)c1ccccc1)NCCCSc1ccccc1	none
COC(=O)CCC(=O)N1CCCC(N2CCN(c3ccc(OC)cc3)CC2)C1 (configuration not stated)	none
Cc1ccc(C(=O)O/N=C(\N)Cc2cccs2)c(Cl)c1	LAP4-GFP MLPCN 232.4 | Yeast autofluor inactive
Cc1ccc(-n2nc(C(=O)NN)c(C)c(C#N)c2=O)cc1Cl	MEP2-GFP yeast active | LAP4 cherry2 inactive | MEP2 cherry2 inactive | RPL19A GFP CP2 inactive | CIT2-GFP pick2 inactive | AGP1 GFP CP2 inactive
C#CCOCCOCCOCCNc1nc(N2CCN(C(=O)CCCCCCCCCCNC(=O)[C@H](CCCCN)n3cc(CCO)nn3)CC2)nc(N2CCN(C(=O)CCCCCCCCCCNC(=O)[C@H](CCCCN)n3cc(CCCC(=O)O)nn3)CC2)n1	none
COc1nc(Nc2ccc(O)cc2)nc(OC(C(F)(F)F)C(F)(F)F)n1	none
COc1cc(/C=C/c2ccc3c(Br)cc(Br)c(O)c3n2)ccc1O	LAP4-GFP MLPCN 163.8 | Yeast autofluor inactive
COc1ccc2[nH]c(C(=O)O)c(CCN3C(=O)c4cccc([N+](=O)[O-])c4C3=O)c2c1	none | LAP4 cherry2 inactive | MEP2 cherry2 inactive | RPL19A GFP CP2 inactive | CIT2-GFP pick2 inactive | AGP1 GFP CP2 inactive
O=C(NCc1ccncc1)c1cc(-c2ccc(Cl)cc2)oc1C(F)(F)F	none
N#Cc1c2ccc([N+](=O)[O-])cc2[n+]([O-])n1-c1ccccc1	LAP4-GFP MLPCN 165 | LAP4 cherry2 179 | MEP2 cherry2 inactive | RPL19A GFP CP2 inactive | CIT2-GFP pick2 inactive | AGP1 GFP CP2 inactive | Yeast autofluor inactive
Cc1ccsc1/C=N/Nc1ncc(Cl)cc1Cl	LAP4-GFP MLPCN 300.2 (no result: RPL19A TOR yeast) | Yeast autofluor inactive
Oc1cc(-c2ccc(N3CCCCC3)nc2)cc2cccnc12	LAP4-GFP MLPCN 164.3 | LAP4 cherry2 inactive | MEP2 cherry2 inactive | RPL19A GFP CP2 inactive | CIT2-GFP pick2 inactive | AGP1 GFP CP2 inactive | Yeast autofluor inactive
Cc1cc(C)nc(N/N=C/c2sccc2C)n1	none
C[C@H]1NC(=O)[C@@]2(C)[C@H](c3ccccc3)[C@H]3COc4ccccc4[C@@H]3N2C1=O	none

High-throughput results deposited in PubChem by NMMLSC.
